Test results from ChEMBL document CHEMBL3994572, “Antiviral Triterpenes from the Twigs and Leaves of Lyonia ovalifolia” (J Nat Prod, 2016).

Key:
[1] = Selectivity index, ratio of TC50 for MDCK cells to IC50 for Influenza A virus (A/95-359) infected in MDCK cells; format: toxicity, cell-based; settings: dog, read-out: Selectivity Index
How it was run: (§1)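 MDCK cells (2.5 × 10^4/well) seeded 24 h, PBS-washed, infected with influenza A/95-359 at 100 TCID50 for 2 h, then exposed to graded compound concentrations until control CPE reached 4+. IC50 = minimal concentration inhibiting 50% of CPE (Reed and Muench); triplicate, at least three separate experiments. […] SI = TC50/IC50.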

[2] = Selectivity index, ratio of TC50 for African green monkey Vero cells to IC50 for Herpes simplex virus-1 F VR 733 infected in African green monkey Vero cells; format: toxicity; settings: read-out: Selectivity Index
How it was run: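 Vero cells (2.5 × 10^4/well) seeded 24 h, medium removed, infected with HSV-1 at 100 TCID50 for 2 h, then graded compound concentrations added until control CPE reached 4+. IC50 = minimal concentration inhibiting 50% CPE (Reed and Muench); triplicate, at least three separate experiments. […] SI = TC50/IC50.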

[3] = tested on: Coxsackievirus B3; test: Antiviral activity against Coxsackievirus B3 infected in African green monkey Vero cells assessed as inhibition of virus-induced cytopathic effect; format: functional; settings: Enterovirus B
How it was run: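 Vero monolayers were infected with Cox B3 at 100 TCID50 and allowed 2 h adsorption at 37 °C. They were then washed with PBS and kept at 37 °C in MEM with 2% FBS, with or without graded concentrations of test compounds. Read-out was CPE.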

[4] = tested on: Human alphaherpesvirus 1; test: Antiviral activity against Herpes simplex virus-1 F VR 733 infected in African green monkey Vero cells assessed as inhibition of virus-induced cytopathic effect; format: functional; settings: Human alphaherpesvirus 1, Strain F ATCC VR 733, Vero
How it was run: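 Vero cells (2.5 × 10^4/well) were seeded for 24 h, then the medium was removed. Cells were infected with HSV-1 at 100 TCID50 for 2 h, then given graded compound concentrations. Incubation continued until control CPE reached 4+. Runs were in triplicate, repeated at least three times. IC50 is the minimal concentration inhibiting 50% of CPE, by Reed and Muench.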

[5] = tested on: Influenza A virus; test: Antiviral activity against Influenza A virus A/95-359 infected in MDCK cells assessed as inhibition of virus-induced cytopathic effect; format: functional, cell-based; settings: A/95-359, MDCK; how it was run: as §1
[6] = Cytotoxicity against African green monkey Vero cells assessed as growth inhibition after 48 hrs; format: cell-based; settings: chlorocebus sabaeus, read-out: TC50
How it was run: (§2)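 Vero or MDCK cells (2.5 × 10^4/well) were seeded for 24 h, then exposed to graded compound concentrations. After 48 h at 37 °C and 5% CO2, cytotoxicity was scored by CPE. TC50 was calculated by Reed and Muench analysis.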

[7] = Selectivity index, ratio of TC50 for African green monkey Vero cells to IC50 for Coxsackievirus B3 infected in African green monkey Vero cells; format: toxicity; settings: read-out: Selectivity Index
How it was run: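 Vero monolayers infected with 100 TCID50 Coxsackie B3 virus, 2 h adsorption at 37 °C, PBS-washed, then held in MEM plus 2% FBS at 37 °C with graded compound concentrations. […] SI = TC50/IC50.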

[8] = Cytotoxicity against MDCK cells assessed as growth inhibition after 48 hrs; format: cell-based, Canis lupus familiaris; settings: dog, read-out: TC50; how it was run: as §2

Structure (SMILES)	selectivity ratio [1]	selectivity ratio [2]	IC50 [3] [µM]	IC50 [4] [µM]	IC50 [5] [µM]	CC50 at 48 h [6] [µM]	selectivity ratio [7]	CC50 at 48 h [8] [µM]
C[C@H](CCC(=O)C(C)(C)O)[C@H]1CC[C@@]2(C(=O)O)[C@@H]3CCC4=C(CC[C@@H](O)C4(C)C)C[C@H]3CC[C@]12C	3	4.3	2.1	3.7	2.1	16	7.6	6.4
C[C@H](CC[C@H](O)C(C)(C)O)[C@H]1CC[C@@]2(C(=O)O)[C@@H]3CCC4=C(CC[C@@H](O)C4(C)C)C[C@H]3CC[C@]12C	4	5.2	4.8	11.1	4.8	48.1 to 57.7	10	19.3
CC(=O)OC[C@H]1O[C@@H](O[C@@H]2CC[C@]3(C)C4=C(CC[C@H]3C2(C)C)[C@]2(C(=O)O)CC[C@H]([C@H](C)CC[C@H](O)C(C)(C)O)[C@@]2(C)CC4)[C@H](O)[C@@H](O)[C@@H]1O	1.7	3	11.1	6.4	11.1	19.3	1.7	19.3
